Assay results pooled from the literature.
Lines come from different studies, so protocols differ.
Target: Inhibitor of nuclear factor kappa-B kinase subunit epsilon (IKBKE, Homo sapiens, UniProt Q14164)
Sequence (Q14164 1-716, as in one of the studies): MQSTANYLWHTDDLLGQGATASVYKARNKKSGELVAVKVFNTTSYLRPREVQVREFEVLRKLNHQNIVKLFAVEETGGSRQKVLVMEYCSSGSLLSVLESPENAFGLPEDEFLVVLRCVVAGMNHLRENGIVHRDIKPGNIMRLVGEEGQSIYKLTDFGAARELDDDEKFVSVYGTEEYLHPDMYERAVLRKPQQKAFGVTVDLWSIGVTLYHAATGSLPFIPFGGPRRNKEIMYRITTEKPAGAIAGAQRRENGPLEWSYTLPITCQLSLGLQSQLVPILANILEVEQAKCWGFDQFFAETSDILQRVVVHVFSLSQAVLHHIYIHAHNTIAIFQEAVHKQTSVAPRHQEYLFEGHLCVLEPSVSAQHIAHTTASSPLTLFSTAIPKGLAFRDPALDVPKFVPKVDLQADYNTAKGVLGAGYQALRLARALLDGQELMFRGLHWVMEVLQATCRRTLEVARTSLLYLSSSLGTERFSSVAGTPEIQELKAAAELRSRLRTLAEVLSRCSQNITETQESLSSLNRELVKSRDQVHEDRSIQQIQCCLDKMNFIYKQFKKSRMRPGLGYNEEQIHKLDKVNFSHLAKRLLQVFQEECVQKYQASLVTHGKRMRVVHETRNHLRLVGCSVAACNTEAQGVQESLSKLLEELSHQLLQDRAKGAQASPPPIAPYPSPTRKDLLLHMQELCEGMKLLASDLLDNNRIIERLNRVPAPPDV

SMILES | test | conditions | endpoint | value
Cc1nn(CC(F)(F)F)cc1Nc1ncc(C2CC2)c(NCc2ccc(S(N)(=O)=O)cc2)n1 | enzyme activity, inhibitor, radiometric | 1 µM | remaining activity | 43%
COc1cc2c(N3CCN(C(=O)Nc4ccc(OC(C)C)cc4)CC3)ncnc2cc1OCCCN1CCCCC1 | cell-free assay | 0.5 µM | remaining signal | 96.2%
C[C@H](c1cccc(C#N)c1)n1cc(Cl)cc(C(N)=O)c1=N | cell-free assay, competition with immobilised ligand | 1 µM | remaining binding | 82%
Cc1nn(CC(F)(F)F)cc1Nc1ncc(Br)c(NCc2ccc(S(N)(=O)=O)cc2)n1 | enzyme activity, inhibitor, radiometric | 1 µM | remaining activity | 23%
CCOc1cc(-c2nncn2C)ccc1Nc1ncc2cc(C)nc(NCC(C)(C)C)c2n1 | enzyme activity, inhibitor, FRET | 1 µM | inhibition | < 15%
COc1ccc(COc2ccc(Cc3cnc(N)nc3N)cc2OC)cc1 | cell-free assay | 0.5 µM | remaining signal | 96.7%
COc1cc(/C=C/C(=O)CC(=O)/C=C/c2ccc(O)c(OC)c2)ccc1O | enzyme activity, inhibitor | 1 µM | activity vs control | 72%
CC(C)CC(=O)N1CCc2nc(-c3ccc(Br)cc3)nc(N(C)Cc3ccccc3)c2C1 | cell-free assay, competition with immobilised ligand | 0.1 µM | remaining binding | 100%
Nc1nc(Nc2ccc(S(N)(=O)=O)cc2)nn1C(=O)c1c(F)cccc1F | cell-free assay | 0.5 µM | remaining signal | 95.9%
NS(=O)(=O)c1ccc(CNc2nc(Nc3cccc(CN4CCOCC4)c3)ncc2C2CC2)cc1 | enzyme activity, inhibitor, radiometric | 1 µM | remaining activity | 43%
Nc1c(C(=O)NCc2ccc(C(=O)NCCCC3CCCCC3)cc2)cnn1-c1ccccc1 | cell-free assay, competition with immobilised ligand | 0.1 µM | remaining binding | 100%
Cc1ccc(C(=O)NCc2ccsc2)cc1C#Cc1cn(C(C)C)c2ncnc(N)c12 | enzyme activity, inhibitor | 1 µM | activity vs control | 104%
CN1CCN(c2ccc3nc(-c4c(N)c5c(F)cccc5[nH]c4=O)[nH]c3c2)CC1 | enzyme activity, inhibitor | 0.5 µM | activity vs control | 42.9%
CCC(=O)N[C@H]1CC[C@@H](C(=O)N(C)c2ccc(-c3nc4ccccc4o3)cc2)C1 | cell-free assay, competition with immobilised ligand | 1 µM | remaining binding | 52%
Cc1nn(CC(F)(F)F)cc1Nc1ncc(Br)c(NCCCNC(=O)C2CCC2)n1 | enzyme activity, inhibitor, radiometric | 1 µM | remaining activity | 1%
Cc1cc(NC(=O)c2cccc3cc(-c4cccc5[nH]nc(N)c45)ccc23)ccc1F | enzyme activity, inhibitor | 0.1 µM | activity vs control | 111%
CN1CCc2cc(Nc3ncc(C4CC4)c(NCCCNC(=O)C4CCC4)n3)ccc2C1 | enzyme activity, inhibitor, radiometric | 1 µM | remaining activity | 4%
O=C(N[C@H]1CCCCC/C=C\C2C[C@@]2(C(=O)O)NC(=O)[C@@H]2C[C@@H](Oc3ccncc3)CN2C1=O)OC1CCCC1 (stereo partly shown) | binding, competition with immobilised ligand | 1 µM | remaining binding | 100%
O=C(Nc1cccc(Nc2ncc(Br)c(NCCc3cnc[nH]3)n2)c1)N1CCCC1 | enzyme activity, inhibitor, radiometric | 1 µM | remaining activity | 44%
COc1cc2ncnc(Nc3ccc(Oc4ccccc4)cc3C)c2cc1OC | enzyme activity, inhibitor | 1 µM | inhibition | 5%
Cc1nn(CC(F)(F)F)cc1Nc1nccc(NCCc2cnc[nH]2)n1 | enzyme activity, inhibitor, radiometric | 1 µM | remaining activity | 83%
Cc1c(NC(=O)c2cc(C(N)=O)nc3cc(F)ccc23)c(C(F)(F)F)nn1Cc1ccc(C#N)cc1 | cell-free assay, competition with immobilised ligand | 1 µM | remaining binding | 75%
